Screening data as filed in PubChem BioAssay.
TRPC6 act – activators of mouse TRPC6 channel. HEK293-TRPC6 membrane potential dye fluorescence; hits give high values. B-score at 10 µM. 0.13% of 310,000 active. AID 2550;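 active means B-score of the integrated fluorescence ratio above library mean plus 3 SD, and starting fluorescence ratio within library mean plus 5 SD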;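 further: higher score means more depolarization so channel activation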
TRPC4 PAM – allosterically enhances the mouse TRPC4 cation channel; Q9QUQ5; HEK293 TRPC4beta/mu-opioid, DAMGO EC20, Fluo-4 Ca2+ flux; hits give high values; B-score at 10 µM; 0.42% of 310,000 active; AID 2227;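 active means B-score of calcium response area above 5 SD of library B-scores, with initial fluorescence ratio within 5 SD of library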
TRPC6 inhibitor – blocks the mouse TRPC6 cation channel; Q61143; B-score at 10 µM; HEK293-TRPC6, membrane potential dye, ACh-evoked depolarization; hits give low values; 1.1% of 310,000 active;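 active means B-score under library mean minus 3 SD, initial fluorescence not abnormally high, positive integrated signal ratio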;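 further: B-score derived from integrated fluorescence ratio over the kinetic read; more negative B-score means stronger inhibition of depolarization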
TRPC4 block – inhibitors of mouse TRPC4 channel | HEK293 TRPC4beta/mu-opioid, DAMGO-evoked Fluo4 calcium flux; hits give low values | B-score at 10 µM | 0.39% of 300,000 active | AID 2247;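 active means B-score over 3 SD under the library average, no early fluorescence shift, positive overall ratio signal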
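Assay system: TRPC4beta/mu-opioid receptor HEK293 cell line; compound dosing: single concentration per test compound; detection: Fluo4 Ca2+ flux fluorescence; evaluation: per-well B score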
TRPC4 act – TRPC4 (mouse) channel activation; Q9QUQ5; HEK293 TRPC4beta/mu-opioid, Fluo4 calcium fluorescence; hits give high values; B-score at 10 µM; 0.49% of 310,000 active; AID 2237;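 active means B-score above 5 SD of library B-scores, and initial fluorescence ratio not above library mean plus 5 SD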;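 further: positive B-score marks a calcium rise read as TRPC4 activation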
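Material: TRPC4beta and mu-opioid receptor HEK293 stable cells | Incubation: 45 min room-temperature Fluo4 loading, 110 s read | Detection: Kinetic Fluo4 calcium fluorescence | Measure: Integrated baseline-normalised fluorescence ratio, converted to per-well B score | Benchmarks: Low control buffer alone, high control maximal DAMGO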
Of the large screens only hits and unclear results are named; the others gave an inactive call. Sampled rows, rich in hits. Any-hit rate of the full collection: about 2.3%.

CCOc1ccccc1OCCN1CCC(Cc2ccccc2)CC1	none
O=C1CCC(=O)N1c1ccc(NC2CCN(Cc3ccccc3)CC2)c([N+](=O)[O-])c1	TRPC4 act 83
O=C(Nc1ccccc1Oc1cccnc1)C1CCCN(C/C=C/c2ccc(F)cc2)C1 (stereo not given)	none
Cc1ccc2nc3c(cc(C(=O)NCC4CCCO4)c(=N)n3C3CCCC3)c(=O)n2c1 (stereo not given)	none
CC(NC(=O)c1ccco1)C(c1cccs1)N1CCN(c2ccc(F)cc2)CC1 (stereo not given)	none
CN(C)CCCN(C(=O)c1ccc(S(=O)(=O)N2CCc3ccccc3C2)cc1)c1nc2c(F)cccc2s1	none
CCOC(=O)CSc1nc2c(sc(=S)n2Cc2ccco2)c(=O)n1-c1ccccc1	TRPC4 block -6
O=C(Nc1ccc(Cl)c(Cl)c1)c1ccc(Cl)c(Cl)c1	none
Cc1nc2ccccc2n1CCCOc1ccccc1	none
N#Cc1ccsc1NC(=O)C1CCCN1S(=O)(=O)c1cccs1 (stereo not given)	none
CCOc1cc(/C=C/c2cc(C(F)(F)F)[nH]c(=O)n2)ccc1O	none
O=C(COC(=O)Cn1cnc2ccccc2c1=O)Nc1ccc(Cl)cc1	none
Cc1[nH]c2ccccc2c1C(=O)C(=O)N1CCN(c2cccc(Cl)c2)CC1	none
COc1ccccc1NC(=O)Cc1ccc(-c2ccccc2)cc1	none
CCOC(=O)c1c(CC(C)C)csc1N	TRPC4 block -6
COc1ccc(C2CC(=O)c3cnc(N4CCN(Cc5ccccc5)CC4)nc3C2)cc1 (stereo not given)	TRPC4 PAM 19
Cc1cccc(C)c1NC(=O)/C(C#N)=C/c1ccc(-c2ccc(C(=O)O)cc2)o1	none
Cc1cc(NC(=O)CSCC(=O)Nc2ccc(Cl)c(C(F)(F)F)c2)no1	TRPC4 block -5
OCC1(CC2CCCCO2)CCN(Cc2nc3ccccc3[nH]2)CC1 (stereo not given)	TRPC4 block -8, TRPC4 act 110
CC1(C)C(=O)Nc2ccccc2N1C(=O)COC(=O)/C=C/c1ccc(OC(F)F)cc1	none
CC1CCN(c2nc(N3CCCCC3)nc(N3CCCCC3)n2)CC1	none
CCN1CCN(c2c(Cl)cccc2NC(=O)c2cc3ccccc3o2)CC1	TRPC4 PAM 23
Cc1ccc(S(=O)(=O)N2CCN(C(=O)c3cccs3)CC2)c(C)c1	TRPC4 PAM 11
Cc1nn(-c2ccccc2)c(Cl)c1CN(C(=O)CCl)c1cccc2ccccc12	TRPC4 block -7
CC(C)CN(C(=O)COC(=O)CSc1ccccc1)c1c(N)n(Cc2ccccc2)c(=O)[nH]c1=O	none
CCOC(=O)c1ccc[n+](CC(=O)Nc2cc(C(F)(F)F)ccc2Cl)c1	none
O=C(c1ccoc1)N1CCCC(N2CCN(c3cccc(Cl)c3)CC2)C1 (stereo not given)	none
CCN1CCN(C(=S)Nc2cc(S(=O)(=O)N(CC)CC)ccc2C)CC1	none
c1ccc(-c2nc(NCc3cccs3)c3ccccc3n2)cc1	none
O=C(Nc1ccccc1)N1CCN(c2nc3ccccc3s2)CC1	TRPC4 act 43
c1ccc(COc2cccc(CNCc3cccnc3)c2)cc1	TRPC4 block -6
COc1ccc(CNC(=O)C2CCN(S(=O)(=O)N3CCCCC3)CC2)c(OC)c1	none
COC(=O)c1sc(-c2ccc(C(C)(C)C)cc2)cc1NC(=O)CSCC(=O)O	TRPC4 block -6
CCN1CCN(c2ccc(S(=O)(=O)N3CCCCC3)cc2NC(=O)c2cc3ccccc3o2)CC1	TRPC4 PAM 18
Clc1ccccc1CSc1nc2ccncc2[nH]1	TRPC4 block -6
CN(C)C(CNC(=O)c1cnc(Cl)c(Cl)c1)c1ccccc1 (stereo not given)	TRPC4 act 223
Cc1ccc2nc(N(CCCN(C)C)C(=O)c3sc4ccccc4c3Cl)sc2c1	TRPC4 PAM 10
Cc1ccc(NC(=S)N(CCCN(C)C)Cc2cc3cc4c(cc3[nH]c2=O)OCO4)c(C)c1	TRPC4 block -6
CCCN(CCC)CCNC(=O)c1cc2c(=O)n(C)c3ccccc3c2n1C	TRPC4 PAM 13
O=C(COC(=O)Cn1cnc2ccccc2c1=O)Nc1ccccc1Sc1ccc(Cl)cc1	TRPC4 block -5
COc1ccc(-c2c(C)[nH]n3c(=O)c(Cc4ccccc4)c(C)nc23)cc1	TRPC4 block -6
COCCOC(=O)c1c(N)n(CCCN2CCOCC2)c2nc3ccccc3nc12	none
O=C(CSc1ccc2ccccc2c1)Nc1ccc(S(=O)(=O)Nc2nccs2)cc1	none
O=C(CNS(=O)(=O)c1ccc([N+](=O)[O-])cc1)N/N=C\c1ccc(O)cc1	TRPC4 PAM 12
Cc1cc(Cl)cc(C)c1OCCn1ccnc1	none
Cc1cc(C)n(S(=O)(=O)c2ccc(F)cc2)n1	none
CCn1cc(CN2CCC(n3nccc3NC(=O)CCc3ccccc3)CC2)cn1	TRPC4 act 73
C=CCc1cc(Cl)ccc1OCCCNCCO	TRPC4 PAM 14
N=c1c(C(=O)NCC2CCCO2)cc2c(=O)n3ccccc3nc2n1Cc1ccc(Cl)cc1 (stereo not given)	TRPC4 PAM 29
O=C(COc1ccc(S(=O)(=O)N2CCCC2)cc1)N1CCCC1	none
Cc1ccc2nc3c(cc(C(=O)NC4CCCC4)c(=N)n3CCCn3ccnc3)c(=O)n2c1	TRPC6 inhibitor -5.5
O=C(/C=C/c1ccc(Br)o1)Nc1nnc(C2CC2)s1	none
O=C(CNC(=O)c1sc2ccccc2c1Cl)NCc1cccc(C(F)(F)F)c1	none
CC1CC(C)CN(CCCNC(=O)c2ccc(N3CCCC3=O)cc2)C1 (stereo not given)	TRPC4 PAM 25
COc1cc(NC(=O)Cc2ccccc2)ccc1NC(=O)c1ccccc1	none
NS(=O)(=O)c1ccc(CCNC(=O)c2cnc(Cl)c(Cl)c2)cc1	none
CN(CC1CCCN(CCc2ccccc2F)C1)C(=O)c1ccoc1 (stereo not given)	none
O=C(O)C1C2C=CC(C2)C1C(=O)NC1CCN(Cc2ccccc2)CC1 (stereo not given)	TRPC4 act 122
COc1cc(C(C)=O)ccc1OCC(O)CN1CCN(c2c(C)cccc2C)CC1 (stereo not given)	TRPC4 act 48
COC(=O)c1c(NC(=O)CSc2ncn[nH]2)sc(C)c1C	TRPC4 block -7
CCN(CC)CCN(C(=O)c1ccccc1OC)c1nc2ccc(F)cc2s1	TRPC4 block -6
CCc1ccc(OCC(=O)Nc2ncn[nH]2)cc1	none
CCC1(C)Cc2c(sc(NC(=S)NC(=O)c3ccccc3)c2C#N)CO1 (stereo not given)	none
CCCCCCCNC(=O)COc1ccc2c(c1)C(=O)CC(C)(C)O2	TRPC4 block -5
Cc1ccc(NC(=O)CSc2nc3ccccc3c(=O)n2CCCC(=O)N2CCCC2)cc1	none
CCOc1cc(CNCCO)cc(Br)c1OCc1ccccc1Cl	none
